Experimental data pooled from the literature.
Protocols differ between the studies behind these lines.
Target: Serine/threonine-protein kinase 10 (STK10, Homo sapiens, UniProt O94804)

Structure (SMILES)	assay	system	setting	endpoint	value
Cc1sc(C(=O)NC2COC2)cc1-n1cc(NC(=O)Nc2c(F)cccc2Cl)cn1	enzyme activity, inhibitor		10 µM	remaining activity	96.4%
CCCS(=O)(=O)Nc1ccc(F)c(C(=O)c2c[nH]c3ncc(-c4ccc(Cl)cc4)cc23)c1F	enzyme activity, inhibitor		1 µM	inhibition	< 10%
Nc1cnc(N2CCc3cc(S(=O)(=O)Nc4c(F)cc(Cl)cc4F)cc(N4CCCC4=O)c32)nc1	cell-free assay, competition with immobilised ligand		1 µM	remaining binding	100%
Cc1ccc(NC(=O)c2ccc(C)c(C(F)(F)F)c2)cc1C#Cc1nn(C2CCC(O)CC2)c2ncnc(N)c12 (centres unmarked)	cell-free assay		10 µM	remaining signal	16%
Nc1nc(Nc2ccc(S(N)(=O)=O)cc2)nn1C(=O)c1c(F)cccc1F	cell-free assay		0.5 µM	remaining signal	17%
CCN1CCN(Cc2ccc(NC(=O)c3ccc(C)c(/C=C/c4cnc5[nH]ccc5c4OC)c3)cc2C(F)(F)F)CC1	target engagement in cells, inhibitor, chemoproteomics	A-375	0.5 µM	inhibition	-69.1%
Cc1ccc(Nc2nccc(N(C)c3ccc4c(C)n(C)nc4c3)n2)cc1S(N)(=O)=O	enzyme activity, inhibitor		0.5 µM	remaining activity	50.1%
C[C@@H](c1cccc(C#N)c1)n1cc(Cl)cc(C(N)=O)c1=N	cell-free assay, competition with immobilised ligand		1 µM	remaining binding	86%
CC(C)(O)[C@H]1CC[C@H](Nc2ccc3ncc(-c4cccc(C(F)(F)F)c4)n3n2)CC1	enzyme activity, inhibitor		1 µM	remaining activity	63.8%
O=C1CCc2cc(Nc3cc(OC4CCOCC4)c([N+](=O)[O-])cc3Cl)ccc2N1	cell-free assay, competition with immobilised ligand		1 µM	remaining binding	100%
Cc1cc(NC(=O)c2cccc3cc(-c4cccc5[nH]nc(N)c45)ccc23)ccc1F	enzyme activity, inhibitor		0.1 µM	activity vs control	97%
FC(F)(F)c1ccc2c(c1)nc(-c1cccnc1)n2C1CC1	cell-free assay, competition with immobilised ligand		1 µM	remaining binding	100%
Nc1ncnc2occ(-c3ccc(NC(=O)Nc4cc(C(F)(F)F)ccc4F)cc3)c12	cell-free assay, inhibitor		20 µM	remaining signal	0%
CNC(=O)c1cc(Oc2ccc(NC(=O)Nc3ccc(Cl)c(C(F)(F)F)c3)cc2)ccn1	enzyme activity, inhibitor		10 µM	inhibition	88%
CCN1CCN(Cc2ccc(NC(=O)c3ccc(C)c(Oc4ccnc5[nH]ccc45)c3)cc2C(F)(F)F)CC1	target engagement in cells, inhibitor, chemoproteomics	Huh-7	1 µM	inhibition	-148%
CC/C(=N\NC(=O)NCc1cccc(O)c1)c1ccc(O)c(C)c1O	enzyme activity, inhibitor		0.1 µM	inhibition	1%
CCN(CC)CCNC(=O)c1c(C)[nH]c(/C=C2\C(=O)Nc3ccc(F)cc32)c1C	enzyme activity, inhibitor		0.3 µM	inhibition	37%
c1ccc(N2CCN(Cc3nc4ccccc4[nH]3)CC2)nc1	binding, competition with immobilised ligand		1 µM	remaining binding	100%
C#Cc1cccc(Nc2ncnc3cc(OCCOC)c(OCCOC)cc23)c1	cell-free assay		0.5 µM	remaining signal	20.3%
Cn1nc(C(F)(F)F)cc1-c1cnc(N2CCc3cc(S(=O)(=O)Nc4c(F)cc(Cl)cc4F)cc(N4CCCC4=O)c32)nc1	cell-free assay, competition with immobilised ligand		1 µM	remaining binding	94%
COc1cc(Cl)c(C(=O)N[C@@H](CN[C@H]2CC[C@@H](N)CC2)Cc2ccc(C#N)cc2)cc1-c1ccc(CN[C@H](C)c2ccc(C)cc2)o1	enzyme activity, inhibitor		1 µM	remaining activity	110%
CCOCCn1cc(C(=O)Nc2ccc(-n3nc(-c4cccnc4)cc3C(F)(F)F)cn2)ccc1=O	cell-free assay, competition with immobilised ligand		1 µM	remaining binding	100%
Cc1cnc(NC2CCOCC2)nc1-n1cnc(C(=O)NC(CN)c2cc(F)cc(Cl)c2)c1 (centres unmarked)	enzyme activity, inhibitor, radiometric		1 µM	remaining activity	87%
